Experimental findings from ChEMBL document CHEMBL4354865 (J Med Chem, 2020) are described below.

Data set [1] has as its target T1, Indoleamine 2,3-dioxygenase 1 (Homo sapiens, UniProt P14902). Briefly: Selectivity ratio of IC50 for IDO1 in IFNgamma-stimulated human DAN-G cells to IC50 for IDO1 in IFNgamma-stimulated human LXF-289 cells.
Target sequence in this assay (P14902 whole entry, looked up): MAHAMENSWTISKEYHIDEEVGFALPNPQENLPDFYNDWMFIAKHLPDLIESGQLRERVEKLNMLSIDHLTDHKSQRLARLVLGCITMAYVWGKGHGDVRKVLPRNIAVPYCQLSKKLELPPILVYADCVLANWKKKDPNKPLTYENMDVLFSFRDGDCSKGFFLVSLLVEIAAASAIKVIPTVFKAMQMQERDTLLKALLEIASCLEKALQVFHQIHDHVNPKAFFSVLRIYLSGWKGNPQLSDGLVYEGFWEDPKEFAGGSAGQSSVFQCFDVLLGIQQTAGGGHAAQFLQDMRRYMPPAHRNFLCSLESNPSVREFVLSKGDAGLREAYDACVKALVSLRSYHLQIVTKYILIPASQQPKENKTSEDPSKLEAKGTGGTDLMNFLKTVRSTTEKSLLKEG
Data set [2] has as its target T1, Indoleamine 2,3-dioxygenase 1. Briefly: Inhibition of IDO1 in PDAC patient derived suppressive monocytes co-cultured with human PBMC assessed as reduction in anti-CD3/anti-CD28-stimulated CD3+T cell proliferation at 30 uM preincubated for 4 days followed by co-culturing of monocytes and measured after 24 hrs by flow cytometric analysis.
Target sequence in this assay (P14902 whole entry, looked up): as above
The target is the same in data set [3]. Briefly: Inhibition of IDO1 in IFNgamma-stimulated human LXF-289 cells assessed as reduction in L-Kyn level measured after 48 hrs by HPLC analysis.
Target sequence in this assay (P14902 whole entry): as the sequence (P14902 whole entry, looked up) above
Data set [4] has the same target. Briefly: Inhibition of IDO1 in IFNgamma-stimulated human DAN-G cells assessed as reduction in L-Kyn level measured after 48 hrs by HPLC analysis. Type of data set: cell-based.
Target sequence in this assay (P14902 whole entry): as the sequence (P14902 whole entry, looked up) above
In data set [5] the target is Indoleamine 2,3-dioxygenase 1 (Mus musculus, UniProt P28776). Briefly: Inhibition of mouse IDO1 transfected in P815 cells assessed as reduction in L-Kyn level measured after 16 hrs by HPLC analysis. The format is cell-based. In short, it runs like this: (§1)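 P815 mastocytoma cells stably expressing mouse IDO1 (P1.IDO1) or TDO (P1.TDO) were treated with serial dilutions for 16 h. L-Kyn secreted into the culture supernatant was quantified by HPLC, and an IC50 was determined in each line.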
Sequence of Indoleamine 2,3-dioxygenase 1 (Mus musculus, UniProt P28776) (P28776 whole entry): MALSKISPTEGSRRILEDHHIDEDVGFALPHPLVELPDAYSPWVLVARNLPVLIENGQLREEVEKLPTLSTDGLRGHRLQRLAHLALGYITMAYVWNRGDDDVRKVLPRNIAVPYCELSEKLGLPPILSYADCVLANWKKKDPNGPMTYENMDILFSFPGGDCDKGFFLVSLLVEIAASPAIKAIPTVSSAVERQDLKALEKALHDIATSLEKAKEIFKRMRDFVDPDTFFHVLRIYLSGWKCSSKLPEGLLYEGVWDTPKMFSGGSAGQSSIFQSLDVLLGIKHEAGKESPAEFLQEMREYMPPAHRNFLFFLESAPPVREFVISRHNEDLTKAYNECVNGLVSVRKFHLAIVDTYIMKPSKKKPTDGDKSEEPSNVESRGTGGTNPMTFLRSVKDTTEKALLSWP

Data set [6] can be described thus: Cytotoxicity against human A375 cells assessed as cell viability at 1 uM measured after 48 hrs by MTT assay relative to control. The format is cell-based, A-375. The note with it: read-out: Activity. In short, it runs like this:
(§2)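 A375 cells, unstimulated or stimulated with recombinant human IFN-γ, were left untreated or treated with 1 µM compound for 48 h. L-Kyn was measured by HPLC and cell viability was assessed.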

Data set [7] has as its target Tryptophan 2,3-dioxygenase (Mus musculus, UniProt P48776). Briefly: Inhibition of mouse TDO transfected in P815 cells assessed as reduction in L-Kyn level measured after 16 hrs by HPLC analysis. Type of data set: cell-based. In short, it runs like this: as §1
Data set [8] addresses T1, Indoleamine 2,3-dioxygenase 1. Briefly: Inhibition of IDO1 in IFNgamma-stimulated human HepG2 cells assessed as reduction in L-Kyn level measured after 48 hrs by HPLC analysis. The format is cell-based.
Target sequence in this assay (P14902 whole entry): as the sequence (P14902 whole entry, looked up) above
Data set [9] has the same target. Briefly: Selectivity ratio of IC50 for IDO1 in IFNgamma-stimulated human DAN-G cells to IC50 for IDO1 in IFNgamma-stimulated human HeLa cells.
Target sequence in this assay (P14902 whole entry, looked up): as above
In data set [10] the test system is Monocyte. Briefly: Effect on anti-CD3/anti-CD28-stimulated CD3+T cell proliferation in PDAC patient derived non-suppressive monocytes co-cultured with human PBMC at 30 uM preincubated for 4 days followed by co-culturing of monocytes and measured after 24 hrs by flow cytometric analysis. Type of data set: cell-based. An outline of the steps: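 PDAC patient monocytes (suppressive or non-suppressive) were pre-treated with 30 µM compound or DMSO, then co-cultured for 4 days with Cell Trace-labelled activated CD3+ T cells. T-cell proliferation was read from proliferation peaks and normalized to activated T cells cultured without myeloid cells. Data are mean ± SEM; Mann-Whitney test.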

Data set [11] concerns the target T1, Indoleamine 2,3-dioxygenase 1. Briefly: Inhibition of IDO1 in IFNgamma-stimulated human HeLa cells assessed as reduction in L-Kyn level measured after 48 hrs by HPLC analysis. The format is cell-based.
Target sequence in this assay (P14902 whole entry): as the sequence (P14902 whole entry, looked up) above
Data set [12] shares this target. Briefly: Selectivity ratio of IC50 for IDO1 in IFNgamma-stimulated human DAN-G cells to IC50 for IDO1 in IFNgamma-stimulated human MCF7 cells.
Target sequence in this assay (P14902 whole entry, looked up): as above
The target is the same in data set [13]. Briefly: Binding affinity to NT650-NHS fluorophore-labeled recombinant human N-terminal His-tagged IDO1 expressed in Escherichia coli measured after 10 mins by microscale thermophoresis assay.
Target sequence in this assay (P14902 whole entry): as the sequence (P14902 whole entry, looked up) above
Data set [14] is described as follows: Inhibition of CYP450 in rat liver microsomes assessed as reduction in aminopyrine N-demethylase activity preincubated for 3 mins followed by NADPH addition and measured after 15 mins by iodometric titration method. Type of data set: ADME. Conditions: for inhibition (INH): rat, microsomes, 0.25 h. In short, it runs like this: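 CYP inhibition read by aminopyrine N-demethylase activity, with IC50 determined from concentration–response curves. Ketoconazole (CYP3A inhibitor) served as reference.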

For data set [15], the target named is T1, Indoleamine 2,3-dioxygenase 1. Briefly: Selectivity ratio of IC50 for IDO1 in IFNgamma-stimulated human DAN-G cells to IC50 for IDO1 in IFNgamma-stimulated human HepG2 cells.
Target sequence in this assay (P14902 whole entry, looked up): as above
The subject of data set [16] is Monocyte. Briefly: Cytotoxicity against human monocytes assessed as reduction in cell viability at 30 uM measured after 24 hrs by Annexin-V APC/7-AAD staining based flow cytometric analysis. An outline of the steps: (§3)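 Monocytes from healthy donors (n=3) and from PDAC patients (n=3) were treated for 24 h, with DMSO as control. Viability was normalized to untreated cells. Healthy-donor cells received a range of concentrations; PDAC cells received 30 µM.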

Data set [17] can be described thus: Drug metabolism in CD-1 mouse liver microsomes assessed as oxidative N-dealkylation at 50 uM measured after 1 hr by LC-HRMS analysis. Type of data set: ADME, Microsome.
Data set [18] addresses T1, Indoleamine 2,3-dioxygenase 1. Briefly: Inhibition of IDO1 in IFNgamma-stimulated human A375 cells assessed as reduction in L-Kyn level at 10 uM measured after 48 hrs by HPLC analysis relative to control. In short, it runs like this:
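Screen in melanoma A375 cells, which express IDO1 when treated with recombinant human IFN-γ. Cells were left untreated or given 10 µM compound for 48 h. L-Kyn was then measured. Cell viability was also checked.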
Target sequence in this assay (P14902 whole entry, looked up): as above

Data set [19] shares this target. Briefly: Inhibition of IDO1 in IFNgamma-stimulated human MCF7 cells assessed as reduction in L-Kyn level measured after 48 hrs by HPLC analysis. The format is cell-based.
Target sequence in this assay (P14902 whole entry): as the sequence (P14902 whole entry, looked up) above
The target is the same in data set [20]. Briefly: Inhibition of IDO1 in IFNgamma-stimulated human A375 cells assessed as reduction in L-Kyn level at 1 uM measured after 48 hrs by HPLC analysis relative to control. In short, it runs like this: as §2
Data set [21] relates to Mus musculus. Briefly: In vivo inhibition of IDO1 in BALB/c mouse assessed as reduction in L-kyn level at 10 mg/kg, iv measured after 8 hrs by LC-HRMS analysis. The format is functional, organism-based. An outline of the steps: (§4)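 After a single 10 mg/kg i.v. dose in mice, plasma L-Kyn was measured at 0, 2, 5, 15 and 30 min and at 8 h post-injection, and compared with basal level.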

Data set [22] is described as follows: Metabolic stability in CD-1 mouse liver microsomes assessed as parent compound remaining at 50 uM measured after 1 hr in presence of NADPH generating system by UV-LC/MS analysis. The format is ADME, Microsome. Conditions: read-out: Stability. In short, it runs like this:
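Mouse liver microsomes activated with NADPH. Residual parent compound was measured after 1 h incubation.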

For data set [23], the target named is T1, Indoleamine 2,3-dioxygenase 1. Briefly: Selectivity ratio of IC50 for IDO1 in IFNgamma-stimulated human DAN-G cells to IC50 for IDO1 in IFNgamma-stimulated human A375 cells.
Data set [24] concerns Monocyte. Briefly: Cytotoxicity against PDAC patient derived monocytes assessed as reduction in cell viability at 30 uM measured after 24 hrs by Annexin-V APC/7-AAD staining based flow cytometric analysis. The note with it: human. In short, it runs like this:
as §3

Data set [25] is described as follows: Metabolic stability in CD-1 mouse liver microsomes assessed as parent compound remaining at 50 uM measured after 1 hr in presence of NADPH by UV-LC/MS analysis.
A short description of data set [26]: Drug metabolism in CD-1 mouse liver microsomes assessed as benzimidazole oxidation at 50 uM measured after 1 hr by LC-HRMS analysis. The format is ADME, Microsome.
Data set [27] relates to Mus musculus. Briefly: In vivo inhibition of IDO1 in BALB/c mouse assessed as reduction in L-kyn level at 10 mg/kg, iv measured up to 30 mins by LC-HRMS analysis. Type of data set: functional, organism-based. In short, it runs like this:
as §4

Data set [28] is described as follows: Inhibition of CYP3A in rat liver microsomes assessed as reduction in aminopyrine N-demethylase activity preincubated for 3 mins followed by NADPH addition and measured after 15 mins by iodometric titration method. The format is ADME. An outline of the steps: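 IC50 derived by fitting concentration–response curves for inhibition of aminopyrine N-demethylase activity, with ketoconazole run as the reference CYP3A inhibitor.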

The nature of data set [29]: Chemical stability of the compound. Type of data set: physicochemical.
Data set [30] addresses T1, Indoleamine 2,3-dioxygenase 1. Briefly: Inhibition of IDO1 in IFNgamma-stimulated human A375 cells assessed as reduction in L-Kyn level measured after 48 hrs by HPLC analysis.
Data set [31] can be described thus: Volume of distribution in BALB/c mouse at 10 mg/kg, iv by LC-MS analysis. The format is ADME, organism-based. The note with it: in vivo. An outline of the steps:
(§5)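 Mice received a single i.v. dose of 10 mg/kg. Serial blood samples were taken and PK parameters derived, including half-life, clearance, volume of distribution and Cmax.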

A short description of data set [32]: Half life in BALB/c mouse at 10 mg/kg, iv by LC-MS analysis. The format is ADME, organism-based. Conditions: in vivo. An outline of the steps: as §5
Data set [33] deals with Mus musculus. Briefly: In vivo inhibition of IDO1 in BALB/c mouse assessed as reduction in L-kyn level at 10 mg/kg, iv measured up to 8 hrs by LC-HRMS analysis.
Data set [34] is filed under the species Mus musculus. Briefly: Selectivity ratio of IC50 for inhibition of mouse TDO transfected in P815 cells to IC50 for inhibition of mouse IDO1 transfected in P815 cells. The format is cell-based. An outline of the steps: as §1
A short description of data set [35]: Cmax in BALB/c mouse at 10 mg/kg, iv by LC-MS analysis. The format is ADME, organism-based. Also noted: dose 10 mg/kg, route intravenous. The note with it: in vivo. In short, it runs like this: as §5

Each structure is given as a SMILES string. The source made the active and inactive calls. No cut-off for these calls is given here. Some results are limits rather than exact numbers.

Sequence of Tryptophan 2,3-dioxygenase (P48776 whole entry): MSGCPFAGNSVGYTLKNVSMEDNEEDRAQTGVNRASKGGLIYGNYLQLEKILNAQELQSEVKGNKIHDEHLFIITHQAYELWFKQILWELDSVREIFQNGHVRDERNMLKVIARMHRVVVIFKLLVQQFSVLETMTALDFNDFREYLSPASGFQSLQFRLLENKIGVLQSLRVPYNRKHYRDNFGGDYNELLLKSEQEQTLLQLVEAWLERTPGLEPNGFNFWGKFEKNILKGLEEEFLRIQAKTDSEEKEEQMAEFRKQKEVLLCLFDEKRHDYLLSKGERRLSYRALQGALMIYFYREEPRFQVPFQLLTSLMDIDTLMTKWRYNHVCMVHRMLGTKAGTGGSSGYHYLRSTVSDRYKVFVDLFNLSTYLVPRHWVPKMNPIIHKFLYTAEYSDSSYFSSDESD

For `O=C(NCc1cccc(Cn2cnc3ccccc32)c1)c1cc(Br)c[nH]1`, the Ratio IC50 in [1], in data set [9], in data set [12], in data set [15] and in [23] was more than 1 throughout. Besides, the inhibition entry (in [2]; in the data set on Mus musculus [27]) was “Active” throughout. Also, the IC50 in [3] was determined as 14 nM; in [4], 605 nM; in [5], 12.7 nM; in data set [7], 5460 nM; in data set [8], 43 nM; in [11], 64 nM. Also, the IC50 is 67700 nM in [14] and 21 nM in data set [19]. Besides, the viability at 48 h, 1 µM in data set [6] lay within 85 to 100%. Besides, the Activity result with Monocyte [10], in the data set with Monocyte [16] and in the data set with Monocyte [24] was “Non-Toxic” in each case. The Kd in data set [13] turned out to be 550 nM. Further, the Drug metabolism result in data set [17] and in data set [26] was “Metabolite_Detected” throughout. For the same compound, the inhibition in data set [18] was more than 30%; in data set [20], 96%. Besides, the inhibition entry in the data set with Mus musculus [21] is “inactive”. The remaining at 1 h, 50 µM in [22] and in [25] was 32% throughout.
With `CC(=O)N1CCN(c2ccc(OCC3COC(Cn4ccnc4)(c4ccc(Cl)cc4Cl)O3)cc2)CC1` (centres undefined) [KETOCONAZOLE], the IC50 in [28] amounted to 6400 nM.
As to `O=C(NCc1cccc(Cn2cnc3ccc(Br)cc32)c1)c1cc(Br)c[nH]1`, in data set [6], the viability at 48 h, 1 µM was 99%. Also, the Stability result in [29] is “Unstable”. In addition, in data set [30], the concentration for half-maximal inhibition (IC50) came out at 19 nM. Further, in [20], the inhibition amounted to 98%.
On to `NS(=O)(=O)NCCNc1nonc1C(=NO)Nc1ccc(F)c(Br)c1` [EPACADOSTAT], for which the viability at 48 h, 1 µM in data set [6] amounted to 97%. In addition, the Activity entry with Monocyte [16] and with Monocyte [24] was “Non-Toxic” each time.
As to `N#Cc1ccc(C(=O)NCc2cccc(Cn3cnc4ccccc43)c2)cc1`, the half-maximal inhibitory concentration (IC50) in data set [4] came out at 1940 nM; in data set [5], 112 nM; in data set [7], 32300 nM; in data set [30], 90 nM; in data set [19], 110 nM. Besides, in [6], the viability at 48 h, 1 µM stood at 100%. Also, the “inhibition (INH)” value in data set [14] is given as “Not Active”. For the same compound, the Drug metabolism result in data set [17] and in [26] was “Metabolite_Detected” throughout. Further, the inhibition in data set [20] was 88%. In addition, the remaining at 1 h, 50 µM in data set [22] and in data set [25] was 59% each time.
On to `O=C(NCc1cccc(Cn2cnc3ccccc32)c1)c1cc2ccccc2[nH]1`, for which the inhibition entry (in data set [2]; in the data set on Mus musculus [33]) was “Active” throughout. In addition, the IC50 in data set [4] was 140 nM; in data set [5] it was 9.3 nM; in [7], 13200 nM; in data set [30], 72 nM; in [19], 83 nM. For the same compound, the viability at 48 h, 1 µM in data set [6] turned out to be 99%. In data set [31], this compound came in with a Vd of 6.6 L/kg. For the same compound, the t1/2 in data set [32] is 39 min. The Activity result in the data set on Monocyte [10], with Monocyte [16] and with Monocyte [24] was “Non-Toxic” throughout. The “inhibition (INH)” value in data set [14] is “Not Active”. The Ratio IC50 in the data set listed under Mus musculus [34] was more than 1000; in data set [23] it was 1.9. Besides, the Drug metabolism entry in data set [17] and in [26] was “Metabolite_Detected” each time. This compound showed a peak concentration (Cmax) in data set [35] of 2680 ng/mL. The inhibition in data set [20] stood at 94%. For the same compound, the remaining at 1 h, 50 µM in data set [22] and in [25] was 65% each time.
